Results reported in ChEMBL document CHEMBL1255284, “Aspergillus section Fumigati: antifungal susceptibility patterns and sequence-based identification” (2008).
Values after ≈ are worked out from the molar mass of the structure shown. Numbered stars: 1 amine (or outer) side, 2 acyl side, 3 side chain; on linkers, the order of the positions; unused ones are H or OH. Bridge positions count the residues as written; N and C are the ends. Square brackets hold non-standard residues; d marks the D form. Peptide text beside a SMILES is read from it. * marks the point of attachment. hTyr(3S-OH,4S-OH,3'-OSO3H) = N[C@H](C(=O)O)[C@H](O)[C@@H](O)c1ccc(O)c(OS(=O)(=O)O)c1; Orn(4R-OH,5R-OH) = O=C([C@H](C[C@@H](O)[C@@H](O)N[*:3])N[*:1])[*:2]; Pro(3S-OH,4S-Me) = C[C@H]1CN[C@H](C(=O)O)[C@H]1O; X1 = CCCCCOc1ccc(-c2cc(-c3ccc(C(=O)*)cc3)no2)cc1; Gln(3R-OH) = NC(=O)C[C@@H](O)[C@H](N)C(=O)O; Hyp = O=C(O)[C@@H]1C[C@@H](O)CN1

How the values were obtained:
Aspergillus lentulus [1] = test: Antimicrobial activity against Aspergillus lentulus isolate CNM-CM-3583 obtained from sputum of patient after 48 hrs by broth microdilution method; type: functional; conditions: isolate CNM-CM-3583, 48 h
How it was run: (§1)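 CLSI M38-A broth microdilution with modifications: RPMI 1640 with L-glutamine, 2% glucose, buffered to pH 7 with 0.165 M MOPS. Inoculum of 1 × 10^5 to 5 × 10^5 CFU/ml from 3- to 5-day-old cultures. Incubated 35°C, 48 h, humid. Visual reading with a mirror. MIC is complete growth inhibition; echinocandin MEC is hyphal morphological alteration. Azoles 8 to 0.015 μg/ml; others 16 to 0.03 μg/ml.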

Neosartorya hiratsukae [2] = test: Antimicrobial activity against Neosartorya hiratsukae isolate CNM-CM-3764 obtained from oropharyngeal exudate of patient after 48 hrs by broth microdilution method; type: functional; conditions: Aspergillus hiratsukae, isolate CNM-CM-3764, 48 h; how it was run: as §1
Aspergillus lentulus [3] = test: Antimicrobial activity against Aspergillus lentulus isolate CNM-CM-4330 obtained from sputum of patient after 48 hrs by broth microdilution method; type: functional; conditions: isolate CNM-CM-4330, 48 h; how it was run: as §1
Aspergillus viridinutans [4] = test: Antimicrobial activity against Aspergillus viridinutans isolate CNM-CM-3147 obtained from oropharyngeal exudate of patient after 48 hrs by broth microdilution method; type: functional; conditions: isolate CNM-CM-3147, 48 h; how it was run: as §1
[5] = test system: Neosartorya pseudofischeri; test: Antimicrobial activity against Neosartorya pseudofischeri isolate CNM-CM-3769 obtained from sputum of patient after 48 hrs by broth microdilution method; type: functional; conditions: Aspergillus thermomutatus
How it was run: (§2)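 CLSI M38-A broth microdilution with modifications: RPMI 1640 with L-glutamine, MOPS-buffered to pH 7, plus 2% glucose. Inoculum 1 × 10^5 to 5 × 10^5 CFU/ml from 3–5-day cultures. Incubated at 35°C for 48 h, humid. Read visually with a mirror. MIC = complete growth inhibition; echinocandin MEC = altered hyphal morphology. QC strain A. fumigatus ATCC 2004305.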

Aspergillus lentulus [6] = test: Antimicrobial activity against Aspergillus lentulus isolate CNM-CM-4370 obtained from sputum of patient after 48 hrs by broth microdilution method; type: functional; conditions: isolate CNM-CM-4370, 48 h; how it was run: as §1
[7] = test system: Aspergillus fumigatiaffinis; test: Antimicrobial activity against Aspergillus fumigatiaffinis isolate CNM-CM-3227 obtained from bronchoalveolar lavage fluid of patient after 48 hrs by broth microdilution method; conditions: isolate CNM-CM-3227, Lung
Aspergillus lentulus [8] = test: Antimicrobial activity against Aspergillus lentulus isolate CNM-CM-3134 obtained from sputum of patient after 48 hrs by broth microdilution method; type: functional; conditions: isolate CNM-CM-3134, 48 h; how it was run: as §1
Aspergillus fumigatus = test: Antimicrobial activity against Aspergillus fumigatus ATCC 2004305 after 48 hrs by broth microdilution method; type: functional; conditions: ATCC 2004305, 48 h
Aspergillus lentulus [9] = test: Antimicrobial activity against Aspergillus lentulus isolate CNM-CM-4428 obtained from skin of patient after 48 hrs by broth microdilution method; type: functional; conditions: isolate CNM-CM-4428, 48 h; how it was run: as §1
Aspergillus lentulus [10] = test: Antimicrobial activity against Aspergillus lentulus isolate CNM-CM-4420 obtained from nail of patient after 48 hrs by broth microdilution method; type: functional; conditions: isolate CNM-CM-4420, 48 h; how it was run: as §1
Neosartorya hiratsukae [11] = test: Antimicrobial activity against Neosartorya hiratsukae isolate CNM-CM-3740 obtained from oropharyngeal exudate of patient after 48 hrs by broth microdilution method; type: functional; conditions: Aspergillus hiratsukae, isolate CNM-CM-3740, 48 h; how it was run: as §1
Aspergillus lentulus [12] = test: Antimicrobial activity against Aspergillus lentulus isolate CNM-CM-3538 obtained from sputum of patient after 48 hrs by broth microdilution method; type: functional; conditions: isolate CNM-CM-3538, 48 h; how it was run: as §1
Aspergillus lentulus [13] = test: Antimicrobial activity against Aspergillus lentulus isolate CNM-CM-4415 obtained from sputum of patient after 48 hrs by broth microdilution method; type: functional; conditions: isolate CNM-CM-4415, 48 h; how it was run: as §1
Neosartorya hiratsukae [14] = test: Antimicrobial activity against Neosartorya hiratsukae isolate CNM-CM-4328 obtained from cornea of patient after 48 hrs by broth microdilution method; type: functional; conditions: Aspergillus hiratsukae, isolate CNM-CM-4328, Cornea; how it was run: as §1
Aspergillus lentulus [15] = test: Antimicrobial activity against Aspergillus lentulus isolate CNM-CM-3537 obtained from sputum of patient after 48 hrs by broth microdilution method; type: functional; conditions: isolate CNM-CM-3537, 48 h; how it was run: as §1
Neosartorya hiratsukae [16] = test: Antimicrobial activity against Neosartorya hiratsukae isolate CNM-CM-3305 obtained from skin of patient after 48 hrs by broth microdilution method; type: functional; conditions: Aspergillus hiratsukae, isolate CNM-CM-3305, 48 h; how it was run: as §1
[17] = test system: Aspergillus fumigatiaffinis; test: Antimicrobial activity against Aspergillus fumigatiaffinis isolate CNM-CM-2280 obtained from sputum of patient after 48 hrs by broth microdilution method; conditions: isolate CNM-CM-2280, 48 h
[18] = test system: Neosartorya pseudofischeri; test: Antimicrobial activity against Neosartorya pseudofischeri isolate CNM-CM-4060 obtained from sputum of patient after 48 hrs by broth microdilution method; type: functional; conditions: Aspergillus thermomutatus; how it was run: as §2
Aspergillus lentulus [19] = test: Antimicrobial activity against Aspergillus lentulus isolate CNM-CM-3364 obtained from bronchoalveolar lavage fluid of patient after 48 hrs by broth microdilution method; type: functional; conditions: isolate CNM-CM-3364, Lung; how it was run: as §1
Neosartorya hiratsukae [20] = test: Antimicrobial activity against Neosartorya hiratsukae isolate CNM-CM-3303 obtained from skin of patient after 48 hrs by broth microdilution method; type: functional; conditions: Aspergillus hiratsukae, isolate CNM-CM-3303, 48 h; how it was run: as §1
Aspergillus viridinutans [21] = test: Antimicrobial activity against Aspergillus viridinutans isolate CNM-CM-4518 obtained from nail of patient after 48 hrs by broth microdilution method; type: functional; conditions: isolate CNM-CM-4518, 48 h; how it was run: as §1
[22] = test system: Aspergillus fumisynnematus; test: Antimicrobial activity against Aspergillus fumisynnematus isolate CNM-CM-4063 obtained from bronchoalveolar aspirate of patient after 48 hrs by broth microdilution method; type: functional; conditions: isolate CNM-CM-4063, Lung; how it was run: as §1
Aspergillus lentulus [23] = test: Antimicrobial activity against Aspergillus lentulus isolate CNM-CM-4426 obtained from sputum of patient after 48 hrs by broth microdilution method; type: functional; conditions: isolate CNM-CM-4426, 48 h; how it was run: as §1
Aspergillus lentulus [24] = test: Antimicrobial activity against Aspergillus lentulus isolate CNM-CM-3599 obtained from sputum of patient after 48 hrs by broth microdilution method; type: functional; conditions: isolate CNM-CM-3599, 48 h; how it was run: as §1
Aspergillus lentulus [25] = test: Antimicrobial activity against Aspergillus lentulus isolate CNM-CM-4387 obtained from sputum of patient after 48 hrs by broth microdilution method; type: functional; conditions: isolate CNM-CM-4387, 48 h; how it was run: as §1
Aspergillus lentulus [26] = test: Antimicrobial activity against Aspergillus lentulus isolate CNM-CM-1290 obtained from sputum of patient after 48 hrs by broth microdilution method; type: functional; conditions: isolate CNM-CM-1290, 48 h; how it was run: as §1
[27] = test system: Neosartorya pseudofischeri; test: Antimicrobial activity against Neosartorya pseudofischeri isolate CNM-CM-2270 obtained from sputum of patient after 48 hrs by broth microdilution method; type: functional; conditions: Aspergillus thermomutatus, isolate CNM-CM-2270, 48 h; how it was run: as §2
[28] = test system: Neosartorya pseudofischeri; test: Antimicrobial activity against Neosartorya pseudofischeri isolate CNM-CM-3914 obtained from nail of patient after 48 hrs by broth microdilution method; type: functional; conditions: Aspergillus thermomutatus, isolate CNM-CM-3914, 48 h; how it was run: as §2

Compound: CCC(C)n1ncn(-c2ccc(N3CCN(c4ccc(OCC5COC(Cn6cncn6)(c6ccc(Cl)cc6Cl)O5)cc4)CC3)cc2)c1=O (stereo not drawn) [ITRACONAZOLE]
- MIC (Aspergillus lentulus [1]): 0.43 mg/L (≈ 0.609 µM)
- MIC (Neosartorya hiratsukae [2]): 0.33 mg/L (≈ 0.468 µM)
- MIC (Aspergillus lentulus [3]): 6 mg/L (≈ 8.5 µM)
- MIC (Aspergillus viridinutans [4]): 14.4 mg/L (≈ 20.4 µM)
- MIC [5]: 8 mg/L (≈ 11.3 µM)
- MIC (Aspergillus lentulus [6]): 8 mg/L (≈ 11.3 µM)
- MIC [7]: 8 mg/L (≈ 11.3 µM)
- MIC (Aspergillus lentulus [8]): 10.2 mg/L (≈ 14.5 µM)
- MIC (Aspergillus fumigatus): 0.125 mg/L (≈ 0.177 µM)
- MIC (Aspergillus lentulus [9]): 7 mg/L (≈ 9.92 µM)
- MIC (Aspergillus lentulus [10]): 8 mg/L (≈ 11.3 µM)
- MIC (Neosartorya hiratsukae [11]): 0.16 mg/L (≈ 0.227 µM)
- MIC (Aspergillus lentulus [12]): 8.25 mg/L (≈ 11.7 µM)
- MIC (Aspergillus lentulus [13]): 16 mg/L (≈ 22.7 µM)
- MIC (Neosartorya hiratsukae [14]): 0.25 mg/L (≈ 0.354 µM)
- MIC (Aspergillus lentulus [15]): 8.25 mg/L (≈ 11.7 µM)
- MIC (Neosartorya hiratsukae [16]): 0.185 mg/L (≈ 0.262 µM)
- MIC [17]: 6.66 mg/L (≈ 9.44 µM)
- MIC [18]: 11 mg/L (≈ 15.6 µM)
- MIC (Aspergillus lentulus [19]): 8 mg/L (≈ 11.3 µM)
- MIC (Neosartorya hiratsukae [20]): 0.12 mg/L (≈ 0.17 µM)
- MIC (Aspergillus viridinutans [21]): 16 mg/L (≈ 22.7 µM)
- MIC [22]: 0.25 mg/L (≈ 0.354 µM)
- MIC (Aspergillus lentulus [23]): 6.66 mg/L (≈ 9.44 µM)
- MIC (Aspergillus lentulus [24]): 0.5 mg/L (≈ 0.709 µM)
- MIC (Aspergillus lentulus [25]): 8 mg/L (≈ 11.3 µM)
- MIC (Aspergillus lentulus [26]): 9.25 mg/L (≈ 13.1 µM)
- MIC [27]: 8 mg/L (≈ 11.3 µM)
- MIC [28]: 16 mg/L (≈ 22.7 µM)

Compound: CCCCCOc1ccc(-c2cc(-c3ccc(C(=O)N[C@H]4C[C@@H](O)[C@@H](O)NC(=O)[C@@H]5[C@@H](O)[C@@H](C)CN5C(=O)[C@H]([C@H](O)CC(N)=O)NC(=O)[C@H]([C@H](O)[C@@H](O)c5ccc(O)c(OS(=O)(=O)O)c5)NC(=O)[C@@H]5C[C@@H](O)CN5C(=O)[C@H]([C@@H](C)O)NC4=O)cc3)no2)cc1 [MICAFUNGIN] (X1-[Orn(4R-OH,5R-OH)]T[Hyp][hTyr(3S-OH,4S-OH,3'-OSO3H)][Gln(3R-OH)][Pro(3S-OH,4S-Me)]; lactam 1-C)
- minimal effective concentration (Aspergillus lentulus [1]; read-out: MEC): 0.03 µg/mL
- minimal effective concentration (Neosartorya hiratsukae [2]; read-out: MEC): 0.04 µg/mL
- minimal effective concentration (Aspergillus lentulus [3]; read-out: MEC): 0.03 µg/mL
- minimal effective concentration (Aspergillus viridinutans [4]; read-out: MEC): 0.2 µg/mL
- minimal effective concentration ([5]; read-out: MEC): 0.06 µg/mL
- minimal effective concentration (Aspergillus lentulus [6]; read-out: MEC): 0.03 µg/mL
- minimal effective concentration ([7]; read-out: MEC): 0.08 µg/mL
- minimal effective concentration (Aspergillus lentulus [8]; read-out: MEC): 0.07 µg/mL
- minimal effective concentration (Aspergillus fumigatus; read-out: MEC): 0.03 µg/mL
- minimal effective concentration (Aspergillus lentulus [9]; read-out: MEC): 0.03 µg/mL
- minimal effective concentration (Aspergillus lentulus [10]; read-out: MEC): 0.03 µg/mL
- minimal effective concentration (Neosartorya hiratsukae [11]; read-out: MEC): 0.03 µg/mL
- minimal effective concentration (Aspergillus lentulus [12]; read-out: MEC): 0.1 µg/mL
- minimal effective concentration (Aspergillus lentulus [13]; read-out: MEC): 0.03 µg/mL
- minimal effective concentration (Neosartorya hiratsukae [14]; read-out: MEC): 0.03 µg/mL
- minimal effective concentration (Aspergillus lentulus [15]; read-out: MEC): 0.04 µg/mL
- minimal effective concentration (Neosartorya hiratsukae [16]; read-out: MEC): 0.14 µg/mL
- minimal effective concentration ([17]; read-out: MEC): 0.04 µg/mL
- minimal effective concentration ([18]; read-out: MEC): 0.03 µg/mL
- minimal effective concentration (Aspergillus lentulus [19]; read-out: MEC): 0.03 µg/mL
- minimal effective concentration (Neosartorya hiratsukae [20]; read-out: MEC): 0.03 µg/mL
- minimal effective concentration (Aspergillus viridinutans [21]; read-out: MEC): 0.03 µg/mL
- minimal effective concentration ([22]; read-out: MEC): 0.03 µg/mL
- minimal effective concentration (Aspergillus lentulus [23]; read-out: MEC): 0.03 µg/mL
- minimal effective concentration (Aspergillus lentulus [24]; read-out: MEC): 0.03 µg/mL
- minimal effective concentration (Aspergillus lentulus [25]; read-out: MEC): 0.03 µg/mL
- minimal effective concentration (Aspergillus lentulus [26]; read-out: MEC): 0.05 µg/mL
- minimal effective concentration ([27]; read-out: MEC): 0.26 µg/mL
- minimal effective concentration ([28]; read-out: MEC): 0.03 µg/mL
